Calls of active or inactive are those of the source. No cut-off for these calls is given here.
Columns and labels:
[1] = Cmax in C57BL/6 mouse plasma at 100 mg/kg, po by LC-MS/MS analysis; format: ADME, organism-based
[2] = Cmax in C57BL/6 mouse brain at 100 mg/kg, po by LC-MS/MS analysis; format: ADME, organism-based
[3] = molecular target: T1, Metabotropic glutamate receptor 3 (Rattus norvegicus, UniProt P31422); assay: Agonist activity at rat mGlu3; format: functional
[4] = Cmax in CSF of C57BL/6 mouse at 100 mg/kg, po by LC-MS/MS analysis; format: ADME, organism-based, Cerebrospinal fluid
[5] = molecular target: T1, Metabotropic glutamate receptor 3; assay: Agonist activity at SNAP tagged rat mGlu3 transfected HEK293 cells preincubated with antagonist LY-341495 followed by compound addition by TR-FRET assay; format: functional, cell-based
[6] = Half life in C57BL/6 mouse plasma at 100 mg/kg, po by LC-MS/MS analysis; format: ADME, organism-based
[7] = Half life in C57BL/6 mouse brain at 100 mg/kg, po by LC-MS/MS analysis; format: ADME, organism-based
[8] = molecular target: Metabotropic glutamate receptor 5 (Rattus norvegicus) (UniProt P31424); assay: Antagonist activity at rat mGlu5 transfected in HEK293 cells by IP-one HTRF assay; format: functional, cell-based
Outline: (§1)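 HEK293 cells transiently electroporated with rat receptor plasmid plus EAAC1 Glu transporter, plated 150 000 cells/well on polyornithine, serum-free Glutamax DMEM ≥2 h before assay. At 24 h, washed in Krebs buffer and stimulated 30 min with compound in 50 mM LiCl. IP1 read by HTRF, at least duplicates, EC50 from 2–5 experiments.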

[9] = molecular target: Metabotropic glutamate receptor 8 (Rattus norvegicus) (UniProt P70579); assay: Antagonist activity at rat mGlu8 transfected in HEK293 cells co-transfected with chimeric Gqi9 incubated for 30 mins by IP-one HTRF assay; format: functional, cell-based
Outline: (§2)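 Rat group II/III receptor co-electroporated into HEK293 with chimeric Gqi9 and EAAC1 transporter, serum-free medium ≥2 h pre-assay. At 24 h post-transfection, Krebs wash, then 30 min compound exposure with 50 mM LiCl. IP1 accumulation quantified by HTRF kit, at least duplicate runs, mean of 2–5 experiments.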

[10] = molecular target: T1, Metabotropic glutamate receptor 3; assay: Agonist activity at rat mGlu3 transfected in HEK293 cells co-transfected with chimeric Gqi9 incubated for 30 mins by IP-one HTRF assay; format: functional, cell-based
[11] = molecular target: Metabotropic glutamate receptor 3 (Rattus norvegicus) (UniProt P31422); assay: Antagonist activity at rat mGlu3 transfected in HEK293 cells co-transfected with chimeric Gqi9 incubated for 30 mins by IP-one HTRF assay; format: functional, cell-based
[12] = molecular target: Metabotropic glutamate receptor 2 (Rattus norvegicus) (UniProt P31421); assay: Antagonist activity at rat mGlu2 transfected in HEK293 cells co-transfected with chimeric Gqi9 incubated for 30 mins by IP-one HTRF assay; format: functional, cell-based
[13] = molecular target: T2, Metabotropic glutamate receptor 2 (Rattus norvegicus, UniProt P31421); assay: Agonist activity at rat mGlu2 transfected in HEK293 cells co-transfected with chimeric Gqi9 incubated for 30 mins by IP-one HTRF assay; format: functional, cell-based; conditions: read-out: EC50; outline: as §2
[14] = molecular target: Metabotropic glutamate receptor 4 (Rattus norvegicus) (UniProt P31423); assay: Antagonist activity at rat mGlu4 transfected in HEK293 cells co-transfected with chimeric Gqi9 incubated for 30 mins by IP-one HTRF assay; format: functional, cell-based; outline: as §2
[15] = molecular target: Metabotropic glutamate receptor 6 (Rattus norvegicus) (UniProt P35349); assay: Antagonist activity at rat mGlu6 transfected in HEK293 cells co-transfected with chimeric Gqi9 incubated for 30 mins by IP-one HTRF assay; format: functional, cell-based; outline: as §2
[16] = molecular target: Metabotropic glutamate receptor 1 (Rattus norvegicus) (UniProt P23385); assay: Antagonist activity at rat mGlu1 transfected in HEK293 cells by IP-one HTRF assay; format: functional, cell-based; outline: as §1
[17] = molecular target: Metabotropic glutamate receptor 7 (Rattus norvegicus) (UniProt P35400); assay: Antagonist activity at rat mGlu7 transfected in HEK293 cells co-transfected with chimeric Gqi9 incubated for 30 mins by IP-one HTRF assay; format: functional, cell-based; outline: as §2
[18] = molecular target: T2, Metabotropic glutamate receptor 2; assay: Agonist activity at rat mGlu2; format: functional
[19] = molecular target: Metabotropic glutamate receptor 5 (Rattus norvegicus, UniProt P31424); assay: Agonist activity at rat mGlu5 transfected in HEK293 cells by IP-one HTRF assay; format: functional, cell-based
Outline: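 HEK293 cells transiently electroporated with rat receptor plasmid plus the high-affinity Glu transporter EAAC1. Cells were grown in DMEM with 10% FBS and seeded on polyornithine-coated wells at 150 000 cells/well. Medium was switched to serum-free Glutamax DMEM ≥2 h before assay. At 24 h cells were washed in Krebs buffer and stimulated 30 min with agonist plus 50 mM LiCl. IP1 read by IP-One HTRF; ≥ duplicates.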

[20] = molecular target: Metabotropic glutamate receptor 8 (Rattus norvegicus, UniProt P70579); assay: Agonist activity at rat mGlu8 transfected in HEK293 cells co-transfected with chimeric Gqi9 incubated for 30 mins by IP-one HTRF assay; format: functional, cell-based; outline: as §2
[21] = molecular target: Metabotropic glutamate receptor 7 (Rattus norvegicus) (UniProt P35400); assay: Agonist activity at rat mGlu7 transfected in HEK293 cells co-transfected with chimeric Gqi9 at 3000 uM incubated for 30 mins by IP-one HTRF assay relative to control; format: functional, cell-based; conditions: filed as agonist
Outline: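 Rat receptor was co-electroporated into HEK293 cells with chimeric Gqi9, for phospholipase C coupling, and with the EAAC1 Glu transporter. Cells were seeded on polyornithine at 150 000 cells/well and moved to serum-free Glutamax DMEM ≥2 h before assay. At 24 h cells were washed in Krebs buffer and given compound at 3000 μM with 50 mM LiCl for 30 min. IP1 measured by HTRF kit; response expressed as % of control; ≥ duplicates.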

[22] = molecular target: Metabotropic glutamate receptor 6 (Rattus norvegicus, UniProt P35349); assay: Agonist activity at rat mGlu6 transfected in HEK293 cells co-transfected with chimeric Gqi9 incubated for 30 mins by IP-one HTRF assay; format: functional, cell-based; conditions: read-out: pEC50 (converted); outline: as §2
[23] = molecular target: Metabotropic glutamate receptor 4 (Rattus norvegicus, UniProt P31423); assay: Agonist activity at rat mGlu4 transfected in HEK293 cells co-transfected with chimeric Gqi9 incubated for 30 mins by IP-one HTRF assay; format: functional, cell-based; conditions: read-out: EC50; outline: as §2
Chain of Metabotropic glutamate receptor 4 (P31423 whole entry): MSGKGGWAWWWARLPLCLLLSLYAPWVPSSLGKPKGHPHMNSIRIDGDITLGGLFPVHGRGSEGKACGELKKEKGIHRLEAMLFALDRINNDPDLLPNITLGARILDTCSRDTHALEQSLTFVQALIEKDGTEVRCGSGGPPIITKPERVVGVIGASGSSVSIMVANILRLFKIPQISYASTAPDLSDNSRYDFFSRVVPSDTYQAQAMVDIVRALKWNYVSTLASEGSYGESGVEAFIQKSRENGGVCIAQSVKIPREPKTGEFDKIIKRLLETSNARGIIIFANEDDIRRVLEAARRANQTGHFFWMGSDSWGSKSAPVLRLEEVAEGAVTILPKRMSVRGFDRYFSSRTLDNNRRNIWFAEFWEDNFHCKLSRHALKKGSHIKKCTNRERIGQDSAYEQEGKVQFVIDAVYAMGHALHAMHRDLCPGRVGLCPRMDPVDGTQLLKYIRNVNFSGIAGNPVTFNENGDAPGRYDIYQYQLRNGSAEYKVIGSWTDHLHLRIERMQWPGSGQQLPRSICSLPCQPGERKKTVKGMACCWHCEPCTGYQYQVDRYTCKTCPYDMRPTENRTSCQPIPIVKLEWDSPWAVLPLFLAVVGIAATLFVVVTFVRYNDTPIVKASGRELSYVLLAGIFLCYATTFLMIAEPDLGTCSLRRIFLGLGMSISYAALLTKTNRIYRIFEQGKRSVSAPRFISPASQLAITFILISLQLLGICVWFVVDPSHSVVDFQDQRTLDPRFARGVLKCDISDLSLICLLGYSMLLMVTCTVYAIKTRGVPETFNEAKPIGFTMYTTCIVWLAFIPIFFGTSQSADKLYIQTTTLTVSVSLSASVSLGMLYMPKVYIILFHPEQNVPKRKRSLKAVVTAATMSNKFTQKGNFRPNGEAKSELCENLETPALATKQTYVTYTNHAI

Chain of Metabotropic glutamate receptor 2 (Rattus norvegicus) (P31421 19-872 limits assumed): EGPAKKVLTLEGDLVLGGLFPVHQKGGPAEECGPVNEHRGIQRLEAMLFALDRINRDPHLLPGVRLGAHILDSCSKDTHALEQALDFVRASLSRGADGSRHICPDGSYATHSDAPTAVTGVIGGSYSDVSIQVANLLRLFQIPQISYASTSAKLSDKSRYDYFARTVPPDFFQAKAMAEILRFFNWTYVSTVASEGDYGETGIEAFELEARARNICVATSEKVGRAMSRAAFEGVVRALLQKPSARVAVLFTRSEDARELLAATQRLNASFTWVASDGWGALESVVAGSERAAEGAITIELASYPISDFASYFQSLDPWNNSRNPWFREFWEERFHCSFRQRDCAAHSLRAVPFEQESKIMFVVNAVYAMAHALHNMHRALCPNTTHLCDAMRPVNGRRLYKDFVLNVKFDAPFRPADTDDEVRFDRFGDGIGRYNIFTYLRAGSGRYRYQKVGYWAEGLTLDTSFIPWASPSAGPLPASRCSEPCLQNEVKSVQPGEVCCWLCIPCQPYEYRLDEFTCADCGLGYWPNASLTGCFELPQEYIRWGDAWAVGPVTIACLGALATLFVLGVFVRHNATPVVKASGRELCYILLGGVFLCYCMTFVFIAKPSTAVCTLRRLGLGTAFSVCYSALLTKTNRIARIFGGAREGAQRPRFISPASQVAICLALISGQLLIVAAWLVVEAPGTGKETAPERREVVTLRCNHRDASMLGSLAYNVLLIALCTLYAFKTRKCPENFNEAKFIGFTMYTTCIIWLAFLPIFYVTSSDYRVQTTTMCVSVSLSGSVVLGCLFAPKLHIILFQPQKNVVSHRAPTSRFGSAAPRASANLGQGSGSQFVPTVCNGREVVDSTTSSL
Chain of Metabotropic glutamate receptor 1 (Rattus norvegicus) (P23385 19-1199 limits assumed): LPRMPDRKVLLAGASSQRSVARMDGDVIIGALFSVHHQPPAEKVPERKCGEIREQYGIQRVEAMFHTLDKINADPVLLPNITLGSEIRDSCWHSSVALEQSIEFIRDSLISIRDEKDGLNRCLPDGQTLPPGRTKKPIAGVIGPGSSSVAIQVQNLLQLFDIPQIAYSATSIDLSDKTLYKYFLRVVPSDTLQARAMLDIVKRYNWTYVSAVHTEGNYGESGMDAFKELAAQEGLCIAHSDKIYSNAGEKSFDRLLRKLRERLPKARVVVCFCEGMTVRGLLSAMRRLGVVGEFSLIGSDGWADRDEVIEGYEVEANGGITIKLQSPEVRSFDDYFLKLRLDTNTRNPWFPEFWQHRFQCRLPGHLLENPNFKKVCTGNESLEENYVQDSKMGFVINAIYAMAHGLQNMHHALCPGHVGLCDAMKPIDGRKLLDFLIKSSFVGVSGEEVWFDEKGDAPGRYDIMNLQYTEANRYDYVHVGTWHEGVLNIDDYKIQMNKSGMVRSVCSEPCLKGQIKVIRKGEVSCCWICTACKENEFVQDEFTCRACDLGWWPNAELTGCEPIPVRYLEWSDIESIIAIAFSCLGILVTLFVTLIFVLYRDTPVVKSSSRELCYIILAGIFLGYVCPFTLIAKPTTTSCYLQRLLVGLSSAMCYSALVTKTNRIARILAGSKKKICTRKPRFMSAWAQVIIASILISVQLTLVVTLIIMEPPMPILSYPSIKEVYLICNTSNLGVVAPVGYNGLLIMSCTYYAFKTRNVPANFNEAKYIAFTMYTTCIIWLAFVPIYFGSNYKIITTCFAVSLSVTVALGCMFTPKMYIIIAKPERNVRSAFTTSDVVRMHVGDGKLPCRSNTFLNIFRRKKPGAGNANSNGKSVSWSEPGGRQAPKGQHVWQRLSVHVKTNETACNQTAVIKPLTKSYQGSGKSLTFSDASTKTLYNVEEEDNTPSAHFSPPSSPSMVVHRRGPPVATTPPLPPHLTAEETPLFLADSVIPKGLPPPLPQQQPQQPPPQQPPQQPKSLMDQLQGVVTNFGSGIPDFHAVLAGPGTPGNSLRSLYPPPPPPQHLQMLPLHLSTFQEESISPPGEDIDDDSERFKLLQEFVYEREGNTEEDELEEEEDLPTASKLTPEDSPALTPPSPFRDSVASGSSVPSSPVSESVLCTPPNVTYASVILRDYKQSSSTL
Chain of Metabotropic glutamate receptor 4 (Rattus norvegicus) (P31423 whole entry): as the sequence (P31423 whole entry) above
Chain of Metabotropic glutamate receptor 7 (Rattus norvegicus) (P35400 whole entry): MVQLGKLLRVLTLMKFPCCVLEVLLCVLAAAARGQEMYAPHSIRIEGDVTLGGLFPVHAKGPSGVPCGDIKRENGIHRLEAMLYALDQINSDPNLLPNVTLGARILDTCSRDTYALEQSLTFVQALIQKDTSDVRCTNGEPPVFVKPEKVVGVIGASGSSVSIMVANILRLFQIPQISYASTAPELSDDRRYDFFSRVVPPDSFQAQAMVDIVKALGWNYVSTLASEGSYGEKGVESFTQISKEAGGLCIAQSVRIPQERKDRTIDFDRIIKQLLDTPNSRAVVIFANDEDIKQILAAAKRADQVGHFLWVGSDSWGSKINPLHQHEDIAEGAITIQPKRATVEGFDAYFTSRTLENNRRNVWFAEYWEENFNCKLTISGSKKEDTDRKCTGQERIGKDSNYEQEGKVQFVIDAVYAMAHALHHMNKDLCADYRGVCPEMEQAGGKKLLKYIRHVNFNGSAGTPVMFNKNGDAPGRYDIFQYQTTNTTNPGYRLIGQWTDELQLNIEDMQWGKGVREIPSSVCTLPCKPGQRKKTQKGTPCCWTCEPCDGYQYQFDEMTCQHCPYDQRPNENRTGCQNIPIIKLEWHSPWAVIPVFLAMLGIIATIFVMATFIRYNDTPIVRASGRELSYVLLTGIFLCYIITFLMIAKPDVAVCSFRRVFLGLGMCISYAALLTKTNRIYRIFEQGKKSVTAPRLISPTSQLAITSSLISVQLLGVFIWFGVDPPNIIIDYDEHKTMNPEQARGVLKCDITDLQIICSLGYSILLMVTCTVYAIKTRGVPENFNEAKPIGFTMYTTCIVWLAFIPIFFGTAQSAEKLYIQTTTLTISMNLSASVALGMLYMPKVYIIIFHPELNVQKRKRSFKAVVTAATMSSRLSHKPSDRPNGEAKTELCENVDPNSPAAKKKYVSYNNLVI
Chain of Metabotropic glutamate receptor 8 (Rattus norvegicus) (P70579 whole entry): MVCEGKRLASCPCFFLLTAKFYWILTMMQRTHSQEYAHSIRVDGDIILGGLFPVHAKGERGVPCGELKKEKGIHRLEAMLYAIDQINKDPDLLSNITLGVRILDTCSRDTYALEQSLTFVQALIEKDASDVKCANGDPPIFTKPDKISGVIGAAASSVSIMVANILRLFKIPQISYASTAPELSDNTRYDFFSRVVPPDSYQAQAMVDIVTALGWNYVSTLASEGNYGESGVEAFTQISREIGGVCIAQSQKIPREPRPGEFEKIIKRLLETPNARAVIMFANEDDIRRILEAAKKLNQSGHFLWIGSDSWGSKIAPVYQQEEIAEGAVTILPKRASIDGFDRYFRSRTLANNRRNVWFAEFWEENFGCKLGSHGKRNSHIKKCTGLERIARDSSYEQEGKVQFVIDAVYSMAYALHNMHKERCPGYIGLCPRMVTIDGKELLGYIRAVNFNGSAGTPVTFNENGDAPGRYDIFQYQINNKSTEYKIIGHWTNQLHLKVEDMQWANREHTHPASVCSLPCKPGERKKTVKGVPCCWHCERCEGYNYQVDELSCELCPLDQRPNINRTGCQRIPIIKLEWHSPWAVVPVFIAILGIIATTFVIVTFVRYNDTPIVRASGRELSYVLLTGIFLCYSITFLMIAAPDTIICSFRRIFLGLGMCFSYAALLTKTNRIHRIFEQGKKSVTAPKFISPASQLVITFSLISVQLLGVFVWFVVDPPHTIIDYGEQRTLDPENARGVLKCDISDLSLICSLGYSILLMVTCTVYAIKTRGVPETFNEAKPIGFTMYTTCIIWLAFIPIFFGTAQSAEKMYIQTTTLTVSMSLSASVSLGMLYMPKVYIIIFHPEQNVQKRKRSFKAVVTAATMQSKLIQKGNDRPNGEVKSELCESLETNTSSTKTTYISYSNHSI
Chain of Metabotropic glutamate receptor 8 (P70579 whole entry): as above

Row | SMILES | EC50 [3] | Activity [8] | Activity [9] | Activity [11] | Activity [12] | Activity [14] | Activity [15] | Activity [16] | Activity [17] | other results
1 | N[C@@]1(C(=O)O)CC[C@H]2[C@H](C(=O)O)[C@H]21 | 27 nM | – | – | – | – | – | – | – | – | Cmax [1]: 2120 ng/mL; Cmax [2]: 76 ng/g; Cmax [4]: 14 ng/g; EC50 [5]: 4800 nM; half-life [6]: 6.8 h; half-life [7]: 69 h
2 | N[C@@]1(C(=O)O)CO[C@H]2[C@H](C(=O)O)[C@H]21 [LY-379268] | – | inactive | inactive | inactive | inactive | inactive | inactive | inactive | inactive | EC50 [10]: 10 nM; EC50 [13]: 1 nM
3 | N[C@H](C(=O)O)[C@H]1[C@@H](CO)[C@@H]1C(=O)O | 7 nM | – | – | – | – | – | – | – | – | EC50 [18]: 4 nM
4 | N[C@@H](Cn1oc(=O)[nH]c1=O)C(=O)O [QUISQUALATE] | – | inactive | inactive | inactive | inactive | inactive | inactive | inactive | inactive | EC50 ([19]; read-out: EC50): 27 nM; EC50 ([19]; read-out: pEC50 (converted)): 40.7 nM
5 | N[C@@H](CCP(=O)(O)O)C(=O)O | – | inactive | inactive | inactive | inactive | inactive | inactive | inactive | inactive | EC50 ([20]; read-out: EC50): 290 nM; EC50 ([20]; read-out: pEC50 (converted)): 174 nM; Activity [21]: 100%; EC50 [22]: 2290 nM; EC50 [23]: 180 nM

Reference: ChEMBL document CHEMBL5537160, “Design, Synthesis, Pharmacology, and In Silico Studies of (1S,2S,3S)-2-((S)-Amino(carboxy)methyl)-3-(carboxymethyl)cyclopropane-1-carboxylic Acid (LBG30300): A Picomolar Potency Subtype-Selective mGlu2 Receptor Agonist” (J Med Chem, 2024)
